In PubChem BioAssay AID573 (SRMLSC, 2007):
Hit rate of the full screen: of about 65,000 compounds, about 1,400 (2.2%) were called active.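 The calls were made as follows: active = growth inhibition at or above a cutoff equal to the mean over every tested compound plus 3 SD (cut at about 60% in these data); inactive = the rest.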 The list comes from a sample in which actives are over-represented; it also holds similar structures and randomly drawn compounds.

Assay: growth inhibitors of E. coli tolC mutant, primary screen, strain BW25113 ΔtolC::kan, 384-well (AID 573);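 also: growth measured after 20 h incubation at 37 °C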
Details: OD615, stronger effect = higher value, screened at 10 µM (by protocol)
Procedure, shortened: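 signal = optical density read at 615 nm | test system = E. coli ΔtolC::kan strain BW25113 | timing = 20 h compound exposure of bacteria at 37 °C | buffer or medium = LB medium plus 50 µg/mL kanamycin | compound dosing = 10 µM final, single dose | evaluation = % inhibition of E. coli growth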
With CC1CCN(c2oc(-c3ccccc3F)nc2C#N)CC1 the growth inhibition was 71.3% (active).
In the case of O=S(=O)(c1ccc(F)cc1)N1CCN(Cc2ccccc2C(F)(F)F)CC1, the growth inhibition is reported as 38.3% (inactive).
In the case of Fc1ccccc1C(c1nnnn1Cc1ccc2c(c1)OCO2)N1CCN(Cc2ccccc2)CC1 (configuration not stated), the growth inhibition is reported as 20.4% (inactive).
With CCCc1cc(=O)[nH]c(SCc2ccc(C#N)cc2)n1 the growth inhibition was 14.9% (inactive).
With O=C(CCCN1C(=O)CSc2ncccc21)N1CCN(c2cccc(C(F)(F)F)c2)CC1 the growth inhibition was 17.9% (inactive).
For CC(C)C(=O)N1c2ccccc2NC2=C(C(=O)CCC2)C1c1ccc(N(C)C)cc1 (configuration not stated), the growth inhibition was -4.93% (inactive).
In the case of COc1c(Br)cc2c(C)c(C(=O)N3CCOCC3)oc2c1Br, the growth inhibition is reported as 0.15% (inactive).
With COC(=O)c1cccc(NC(=O)CSc2nc(C)cc(=O)[nH]2)c1 the growth inhibition was 10.2% (inactive).
For O=C(NCc1cccs1)C1CCN(S(=O)(=O)c2ccc3c(c2)OCCO3)CC1, the growth inhibition was -14.5% (inactive).
For N#Cc1nc(Cc2ccccc2)oc1NCCc1ccccc1, the growth inhibition was 74.2% (active).
With O=C(CCCCn1c(=O)[nH]c2ccccc2c1=O)NCc1ccc2c(c1)OCO2 the growth inhibition was 1.02% (inactive).
In the case of COc1ccc(CCNC(=O)c2ccco2)cc1, the growth inhibition is reported as -4.03% (inactive).
With C=CCn1c(N)c(S(=O)(=O)c2cccs2)c2nc3ccccc3nc21 the growth inhibition was 26.6% (inactive).
In the case of Nc1nonc1-c1nc2ccccc2n1Cc1ccc(F)cc1, the growth inhibition is reported as -8.77% (inactive).
For CCOc1ccc(CC(=O)Nc2ccc(S(=O)(=O)Nc3cc(C)on3)cc2)cc1OCC, the growth inhibition was 4.16% (inactive).
With COc1cccc(N(C(=O)c2ccn[nH]2)C2(C(=O)Nc3c(C)cccc3C)CCCCC2)c1 the growth inhibition was 30.5% (inactive).
For CCCC(=O)NC(C)C(c1cccs1)N1CCN(c2ccccc2)CC1 (configuration not stated), the growth inhibition was 1.14% (inactive).
With Cc1nc2c(C(=O)NCc3ccc4c(c3)OCO4)c[nH]n2c(=O)c1Cc1ccccc1F the growth inhibition was 100% (active).
With COc1ccccc1N1CCN(C(=O)CN(Cc2ccc(Cl)cc2)S(C)(=O)=O)CC1 the growth inhibition was 25.9% (inactive).
In the case of COc1ccccc1N1CCN(C(=O)c2c(-c3c(Cl)cccc3Cl)noc2C)CC1, the growth inhibition is reported as 23.5% (inactive).
With COC(=O)CNS(=O)(=O)c1ccc(Cc2ccc(S(=O)(=O)NCC(=O)OC)cc2)cc1 the growth inhibition was 69.7% (active).
With Cc1oc(-c2ccccc2F)nc1CS(=O)(=O)CC(=O)NCCCN(C)C1CCCCC1 the growth inhibition was -1.97% (inactive).
For Cc1oc(C)c(C(=O)NCCCC(=O)O)c1C(=O)NCCCC(=O)O, the growth inhibition was -20.2% (inactive).
With CCCc1nc2ccccc2c(=O)n1NC(=O)c1c(O)c2ccccc2[nH]c1=O the growth inhibition was 72.5% (active).
In the case of CC(=O)c1c(C)n([O-])c2ccccc2[n+]1=O, the growth inhibition is reported as 97.5% (active).
With CC1(c2ccccc2Cl)NC(=O)N(CC(=O)NC(=O)NCc2ccco2)C1=O (configuration not stated) the growth inhibition was -3.76% (inactive).
In the case of CCOc1ccc(C(C)C)cc1S(=O)(=O)n1nc(C)cc1C, the growth inhibition is reported as 24.3% (inactive).
In the case of Cc1noc(C)c1S(=O)(=O)N(CC(=O)NCc1ccc(Cl)cc1)c1ccc2c(c1)OCO2, the growth inhibition is reported as -5.56% (inactive).
For N#CCCN(CCC#N)c1nnc(-c2ccccc2)s1, the growth inhibition was 16.1% (inactive).
With COCCNc1nc(-n2nc(C)cc2C)nc2sc3c(c12)CCCC3 the growth inhibition was 94.3% (active).
For COCCNC(=O)c1ccccc1-c1nc(-c2ccccc2Cl)no1, the growth inhibition was 1.03% (inactive).
In the case of CC(C)Cc1cc(C(=O)NCCc2ccccc2)no1, the growth inhibition is reported as 9.12% (inactive).
With CCCCN(C)C(=O)C1CCN(Cc2ccccn2)CC1 the growth inhibition was -9.54% (inactive).
In the case of C1=C(N2CCOCC2)/C(=C/c2nc3ccccc3[nH]2)CC1, the growth inhibition is reported as -16.7% (inactive).
In the case of COc1ccccc1NC(=O)c1ccc(C)s1, the growth inhibition is reported as 14.1% (inactive).
In the case of CS(=O)(=O)N(Cc1nc2sc3c(c2c(=O)[nH]1)CCCC3)C1CCCCC1, the growth inhibition is reported as 83.8% (active).
With C=C(C)COc1ccc(-c2n[nH]c(C)c2-c2ccccc2)c(O)c1 the growth inhibition was 95.4% (active).
In the case of COc1ccc(CCN(C)CCN2C(=O)c3ccccc3C2=O)cc1OC, the growth inhibition is reported as -13.3% (inactive).
In the case of CCOC(=O)C1CCN(C(=O)c2oc3ccc(S(=O)(=O)N4CCCCCC4)cc3c2C)CC1, the growth inhibition is reported as 77.3% (active).
With COC(=O)c1sc(=S)n(-c2ccccc2)c1N the growth inhibition was -12.6% (inactive).
For C=CCn1c(SCc2nnc(-c3ccccc3)o2)nnc1C(O)c1ccccc1 (configuration not stated), the growth inhibition was 0.17% (inactive).
In the case of COC(=O)c1ccc2c(c1)S(=O)(=O)NC(=NCCCN1CCOCC1)S2, the growth inhibition is reported as -18.4% (inactive).
With CCOC(=O)c1sc(NC(=S)n2cc(C)cn2)c(C(=O)OCC)c1C the growth inhibition was 23.8% (inactive).
In the case of COc1ccc2c(c1)CCc1c(C(=O)N3CCc4ccccc4C3)noc1-2, the growth inhibition is reported as 77.6% (active).
In the case of N#Cc1nc(-c2ccc(OCc3ccccc3)cc2)oc1NCCCN1CCOCC1, the growth inhibition is reported as 96.3% (active).
With C=CCSc1nc2c(c(=O)[nH]1)C(C(C)C)C(C#N)=C(N)O2 (configuration not stated) the growth inhibition was 0.15% (inactive).
With CCC(C)(C)n1nnnc1C(c1cccs1)N1CCN(Cc2ccccc2)CC1 (configuration not stated) the growth inhibition was 4.31% (inactive).
With COc1ccccc1-c1cc(C(=O)N2CCCCC2)no1 the growth inhibition was 7.63% (inactive).
For Cc1nnc(SCC(=O)NCCOc2ccc(Cl)cc2)n1-c1ccccc1, the growth inhibition was -1.57% (inactive).
For CNC(=O)c1c(NC(=O)c2ccc(S(=O)(=O)N3CCOCC3)cc2)sc2c1CCC2, the growth inhibition was 10.9% (inactive).
For O=C(NCCCNCc1ccccc1)c1ccc(/C=N/O)nc1, the growth inhibition was -12.5% (inactive).
In the case of Cc1nonc1NC(=O)c1ccccc1Br, the growth inhibition is reported as -1.19% (inactive).
For CC(C)c1ccc(N2CC(C(=O)Nc3nccs3)CC2=O)cc1 (configuration not stated), the growth inhibition was 9.63% (inactive).
With O=C1CCCC2=C1C(c1cccs1)n1nc(SCc3ccccc3)nc1N2 (configuration not stated) the growth inhibition was 87.2% (active).
In the case of O=C(c1ccco1)N1CCN(C(=O)c2ccc(COc3ccc(F)cc3)o2)CC1, the growth inhibition is reported as 1.7% (inactive).
With Cc1ccc(F)cc1NC(=O)c1cccc(N(C)C)c1 the growth inhibition was -26.6% (inactive).
In the case of Cc1cc(C)c(C#N)c(SCS(=O)c2ccc(C(C)(C)C)cc2)n1 (configuration not stated), the growth inhibition is reported as 70.6% (active).
For COc1cccc(-c2nnc(NC(=O)c3ccc(S(=O)(=O)N(CC(C)C)CC(C)C)cc3)o2)c1, the growth inhibition was 98.8% (active).
With Nc1cc(=O)nc(SCc2ccccc2)n1Cc1ccco1 the growth inhibition was 7.07% (inactive).
With CCOC(=O)c1c(NC(=O)CSc2nnc(CN3CCOCC3)n2C)sc2c1CCCC2 the growth inhibition was 5.6% (inactive).
In the case of Cc1cc(Nc2ccccc2)n(C(=O)c2ccc(N)cc2)n1, the growth inhibition is reported as 25.2% (inactive).
In the case of CC1CCCC(C)N1C(=O)CN1CCN(c2nc(-c3ccc(F)cc3)cs2)CC1 (configuration not stated), the growth inhibition is reported as 100% (active).
For COc1ccc(-c2n[nH]c(C)c2-c2ccc(OC)c(OC)c2)c(O)c1, the growth inhibition was 38.4% (inactive).
In the case of N#Cc1nc(Cc2cccc3ccccc23)oc1NCc1ccc2c(c1)OCO2, the growth inhibition is reported as 57.4% (inactive).
With COc1ccc(-c2nnc(SC(=O)N3c4ccccc4Sc4ccccc43)o2)cc1 the growth inhibition was 0.32% (inactive).
With CCOc1ccccc1NC(=O)CCN1CCN(S(=O)(=O)c2ccc(OC)cc2)CC1 the growth inhibition was -7.02% (inactive).
With O=C(Nc1ccc(Cl)cn1)Nc1cccs1 the growth inhibition was 6.13% (inactive).
For Cn1c(=O)c2c(nc(SCCNS(=O)(=O)c3ccccc3)n2C)n(C)c1=O, the growth inhibition was 0.89% (inactive).
In the case of CCCn1c(=O)c2[nH]c(C3CCCC3)nc2n(CCC)c1=O, the growth inhibition is reported as 5.97% (inactive).
In the case of CCN=C1SC(CC(=O)Nc2ccc(C)cc2)C(=O)N1CC (configuration not stated), the growth inhibition is reported as -9.63% (inactive).
With COc1ncnc2sc3c(c12)CCCC3 the growth inhibition was 2.48% (inactive).
With CCN1CCN(C(=O)CN(C)S(=O)(=O)c2ccc(OC)cc2)CC1 the growth inhibition was 8.07% (inactive).
For CCOC(=O)c1[nH]c2ccc(OC)cc2c1NC(=O)N1CCOCC1, the growth inhibition was -1.42% (inactive).
With COc1ccccc1-c1c(C)nn2c(C)c(C(C)=O)cnc12 the growth inhibition was 15.8% (inactive).
With CC1CCCN(c2ccc(C(=O)NCCc3ccccc3)cn2)C1 (configuration not stated) the growth inhibition was 61.4% (active).
In the case of Cc1cc(C)c(C#N)c(SCc2ccccc2C(=O)O)n1, the growth inhibition is reported as 8.75% (inactive).
In the case of COc1ccc(-c2cc(C(F)(F)F)nc(SCCC(=O)NCc3ccco3)n2)cc1, the growth inhibition is reported as -9.96% (inactive).
In the case of O=C(CSc1nnc(-c2ccccc2)o1)N1CCOCC1, the growth inhibition is reported as -8.06% (inactive).
For Clc1cccc(-c2nc3nc4ccccc4nc3n2Cc2ccco2)c1, the growth inhibition was 68% (active).
In the case of Fc1ccc(Cn2nnnc2C(c2cccs2)N2CCCCCC2)cc1 (configuration not stated), the growth inhibition is reported as 85.7% (active).
For COc1ccc(-c2nc(CS(=O)CC(=O)N3CCc4ccccc4C3)c(C)o2)cc1 (configuration not stated), the growth inhibition was 3.93% (inactive).
For O=C1CCCN1CCCNc1ncnc2c1[nH]c1ccccc12, the growth inhibition was -26.6% (inactive).
With O=C(Nc1ccccc1N1CCCCC1)c1cccc(F)c1 the growth inhibition was 100% (active).
With CCOC(=O)C1Cn2c(nc3c(c2=O)C(C)(CC)Cc2ccccc2-3)S1 (configuration not stated) the growth inhibition was 67.9% (active).
With CCc1nnc(NC(=O)C2CCCN2S(=O)(=O)c2ccccc2)s1 (configuration not stated) the growth inhibition was 3.73% (inactive).
With COC(=O)CSc1nc(C2CC2)nc2ccccc12 the growth inhibition was 15.2% (inactive).
With CNC(=O)Nc1cc(C(C)(C)C)no1 the growth inhibition was -22.1% (inactive).
For CC(C)C(=O)N1CCN(c2nc(-c3ccccc3)c3c(c2C#N)CC(C)(C)OC3)CC1, the growth inhibition was 4.78% (inactive).
For O=C(CC1Oc2ccccc2NC1=O)NCCCN1CCN(Cc2ccccc2)CC1 (configuration not stated), the growth inhibition was -13.8% (inactive).
For CCOC(=O)c1ccc(NC(=O)CS(=O)(=O)c2cn(CC)c3ccccc23)cc1, the growth inhibition was 12.6% (inactive).
For O=C(NCc1ccco1)c1cc2sccc2n1Cc1ccc(F)cc1, the growth inhibition was 56.9% (inactive).
For COc1ccc2c(c1)CCc1c(C(=O)N3CCCC3)noc1-2, the growth inhibition was -0.81% (inactive).
With COc1ccc(Cc2nnc(NS(=O)(=O)Cc3ccccc3)s2)cc1 the growth inhibition was 5.52% (inactive).
In the case of Cc1ccc(C2(c3ccc(C)cc3)NC(=O)N(Cc3c(C)noc3C)C2=O)cc1, the growth inhibition is reported as 94.9% (active).
In the case of CC1(N2CCOCC2)CC2(O)C(=[N+]1[O-])CCc1nonc12 (configuration not stated), the growth inhibition is reported as -7.92% (inactive).
For O=C(Nc1ccccc1)N(Cc1cccnc1)Cc1ccco1, the growth inhibition was -11.4% (inactive).
For Cc1nc2c(c(=O)n1Cc1ccco1)c1nc3ccccc3nc1n2Cc1ccccc1, the growth inhibition was 14.7% (inactive).
